Experimental data pooled from the literature.
Protocols differ between the studies behind these lines.
Target: SRSF protein kinase 3 (SRPK3, Homo sapiens, UniProt Q9UPE1)

effect on	method	tested at	remaining binding [%]	SMILES
binding	competition with immobilised ligand	0.1 µM	76	C[C@@H](c1ccc(-n2cnc3c(N)ncnc32)cc1)N1CCc2nn(C)c(Cc3ccccc3)c2C1=O
cell-free assay	competition with immobilised ligand	1 µM	100	CC(=O)N1CCC(c2ccc(C(=O)NC3=NCCN3)cc2C(F)(F)F)CC1
binding		1 µM	81	N[C@@H]1CCN(c2nccc(-c3cnn4ncccc34)n2)C1
binding	competition with immobilised ligand	1 µM	100	O=C(c1ccc(Nc2ncc(Cl)c(-c3ccc(Cl)s3)n2)cc1)N1CCC(N2CCCC2)CC1
binding	competition with immobilised ligand	50 nM	97	C[C@@H]1CN(c2ccc3ncc(-c4ccc5[nH]nc(C6CC6)c5c4)n3n2)C[C@H](C)O1
binding		1 µM	67	COc1ccnn2ncc(-c3ccnc(N(C)C)n3)c12
binding	competition with immobilised ligand	1 µM	92	CNC(=O)[C@@H]1CC[C@@H](n2c(-c3ccc4cnccc4c3)nc3ccc(C(=O)NCc4cccc(C(N)=O)c4)cc32)C1
binding	competition with immobilised ligand	1 µM	99	O=C(NCCCN1CCOCC1)c1ccc(Nc2nccc(-c3cc4ccccc4s3)n2)cc1
cell-free assay	competition with immobilised ligand	1 µM	57	COc1ccc2c(O[C@@H]3C[C@H]4C(=O)N[C@]5(C(=O)O)CC5/C=C\CCCCC[C@H](NC(=O)OC5CCCC5)C(=O)N4C3)cc(-c3csc(NC(=O)C(C)C)n3)nc2c1C (stereo partly drawn)
cell-free assay	competition with immobilised ligand	5 µM	98	COc1ncc2cc3ccccc3nc2c1C#N
cell-free assay	competition with immobilised ligand	1 µM	93	CCCOc1ccc([C@@H]2[C@@H](C(=O)O)[C@H](c3ccc4c(c3)OCO4)CN2CC(=O)Nc2c(CC)cccc2CC)cc1
binding		1 µM	100	CN(C)c1ncc(F)c(-c2cnn3ncccc23)n1
cell-free assay	competition with immobilised ligand	1 µM	100	O=C(Nc1cccnn1)N1CC(C/C=C/c2cncc(Oc3ccc(C(F)(F)F)cn3)n2)C1
binding	competition with immobilised ligand	5 µM	41	FC(F)(F)Oc1cccc(-c2cnc3ccc(-c4ccncc4)nn23)c1
binding		1 µM	92	CN(C)c1nccc(-c2cnn3ncccc23)n1
binding	competition with immobilised ligand	1 µM	99	C=CC(=O)N1CCC(C(=O)NCC(=O)N2CCN(c3nc(-c4cnc(N)nc4C(F)F)nc(N4CCOCC4)n3)CC2)CC1
cell-free assay	competition with immobilised ligand	1 µM	100	C[C@H](NC(=O)c1cnc2n1[C@](C)(Cc1ccc(C#N)cc1)C(=O)N2c1cc(Cl)c(F)c(Cl)c1)C(=O)NC1(c2ccccn2)CC1
binding		1 µM	55	C[C@@H]1CCN(c2nccc(-c3cnn4ncccc34)n2)C1
cell-free assay	competition with immobilised ligand	1 µM	100	NS(=O)(=O)c1cc(NC(=O)Cc2ccccc2)ccc1Oc1cccc(Cl)c1
binding	competition with immobilised ligand	1 µM	88	O=C(Nc1c[nH]nc1C(=O)NC1CCNCC1)c1cc(F)cc(F)c1
binding		1 µM	100	CN(CCCC(F)(F)F)c1nccc(-c2cnn3ncccc23)n1
cell-free assay	competition with immobilised ligand	1 µM	100	Cc1c(NC(=O)c2cc(C(N)=O)nc3cc(F)ccc23)c(C(F)(F)F)nn1Cc1ccc(C#N)cc1
binding		1 µM	100	F[C@@H]1CCN(c2nccc(-c3cnn4ncccc34)n2)C1
binding	competition with immobilised ligand	1 µM	95	COc1cnc(Nc2cccc(S(N)(=O)=O)c2)nc1N1CCN(c2ccccc2)CC1
